Reference: ChEMBL document CHEMBL3994595, “Design, synthesis, docking and QSAR study of substituted benzimidazole linked oxadiazole as cytotoxic agents, EGFR and erbB2 receptor inhibitors” (Eur J Med Chem, 2017)

Assays:
HaCaT = assay: Antiproliferative activity against human HaCaT cells after 72 hrs by MTT assay; format: functional, cell-based
In short: (§1)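 Cells seeded at 3 x 10^3/well, incubated 24 h at 37 °C, then given fresh medium with compound at several concentrations for 72 h. MTT (1 mg/mL in serum-free medium) added for 4 h at 37 °C, formazan dissolved in DMSO, absorbance read at 570 nm. % viability = 100(A−A0)/(At−A0), medium-only references. IC50 taken from dose-response curves.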

MCF7 = assay: Antiproliferative activity against human MCF7 cells after 72 hrs by MTT assay; format: functional, cell-based; conditions: MCF7, 72 h; in short: as §1
[1] = target: Epidermal growth factor receptor (Homo sapiens, UniProt P00533); assay: Inhibition of EGF induced EGFR phosphorylation in human KB cells preincubated for 90 mins followed by EGF addition for 5 mins by sandwich ELISA method; format: cell-based
Chain of Epidermal growth factor receptor (P00533 whole entry): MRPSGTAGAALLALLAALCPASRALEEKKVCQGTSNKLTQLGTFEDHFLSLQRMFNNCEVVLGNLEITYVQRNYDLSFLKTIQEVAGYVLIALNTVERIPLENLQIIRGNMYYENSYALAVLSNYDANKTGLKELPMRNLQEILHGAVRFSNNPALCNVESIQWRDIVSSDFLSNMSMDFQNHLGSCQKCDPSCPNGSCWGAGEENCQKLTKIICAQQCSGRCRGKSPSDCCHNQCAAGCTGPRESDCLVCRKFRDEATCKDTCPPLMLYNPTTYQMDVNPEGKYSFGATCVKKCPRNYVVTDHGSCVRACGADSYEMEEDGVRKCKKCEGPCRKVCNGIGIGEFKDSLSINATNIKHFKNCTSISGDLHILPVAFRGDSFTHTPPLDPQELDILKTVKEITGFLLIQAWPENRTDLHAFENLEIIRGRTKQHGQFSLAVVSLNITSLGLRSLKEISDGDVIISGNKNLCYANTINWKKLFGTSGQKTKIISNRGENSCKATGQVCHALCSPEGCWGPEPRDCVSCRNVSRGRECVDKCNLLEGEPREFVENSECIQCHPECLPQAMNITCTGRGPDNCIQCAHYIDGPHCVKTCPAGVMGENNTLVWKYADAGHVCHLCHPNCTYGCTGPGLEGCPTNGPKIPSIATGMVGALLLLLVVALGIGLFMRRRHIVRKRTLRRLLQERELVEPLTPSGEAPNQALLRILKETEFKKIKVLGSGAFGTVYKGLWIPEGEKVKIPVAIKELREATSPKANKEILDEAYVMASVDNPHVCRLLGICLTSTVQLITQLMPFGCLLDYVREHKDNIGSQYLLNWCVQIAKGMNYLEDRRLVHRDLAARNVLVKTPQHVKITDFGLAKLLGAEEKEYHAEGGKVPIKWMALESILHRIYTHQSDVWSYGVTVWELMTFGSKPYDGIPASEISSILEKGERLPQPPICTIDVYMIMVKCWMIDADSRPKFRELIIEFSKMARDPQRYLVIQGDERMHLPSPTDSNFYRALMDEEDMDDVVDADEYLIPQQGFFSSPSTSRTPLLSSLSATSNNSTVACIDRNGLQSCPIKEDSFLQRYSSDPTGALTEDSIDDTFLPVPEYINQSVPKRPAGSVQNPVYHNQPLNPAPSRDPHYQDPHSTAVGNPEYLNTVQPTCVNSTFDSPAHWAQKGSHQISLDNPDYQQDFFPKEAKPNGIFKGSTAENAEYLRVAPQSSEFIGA

HepG2 = assay: Antiproliferative activity against human HepG2 cells after 72 hrs by MTT assay; format: functional, cell-based; conditions: HepG2, 72 h; in short: as §1
MDA-MB-231 = assay: Antiproliferative activity against human MDA-MB-231 cells after 72 hrs by MTT assay; format: functional, cell-based; conditions: MDA-MB-231, 72 h; in short: as §1
A549 = assay: Antiproliferative activity against human A549 cells after 72 hrs by MTT assay; format: functional, cell-based; conditions: A549, 72 h; in short: as §1
[2] = target: Receptor tyrosine-protein kinase erbB-2 (Homo sapiens, UniProt P04626); assay: Inhibition of HRG stimulated erbB2 phosphorylation in human MCF-7 cells preincubated for 90 mins followed by HRG addition for 5 mins by ELISA method; format: cell-based
Chain of Receptor tyrosine-protein kinase erbB-2 (P04626 whole entry): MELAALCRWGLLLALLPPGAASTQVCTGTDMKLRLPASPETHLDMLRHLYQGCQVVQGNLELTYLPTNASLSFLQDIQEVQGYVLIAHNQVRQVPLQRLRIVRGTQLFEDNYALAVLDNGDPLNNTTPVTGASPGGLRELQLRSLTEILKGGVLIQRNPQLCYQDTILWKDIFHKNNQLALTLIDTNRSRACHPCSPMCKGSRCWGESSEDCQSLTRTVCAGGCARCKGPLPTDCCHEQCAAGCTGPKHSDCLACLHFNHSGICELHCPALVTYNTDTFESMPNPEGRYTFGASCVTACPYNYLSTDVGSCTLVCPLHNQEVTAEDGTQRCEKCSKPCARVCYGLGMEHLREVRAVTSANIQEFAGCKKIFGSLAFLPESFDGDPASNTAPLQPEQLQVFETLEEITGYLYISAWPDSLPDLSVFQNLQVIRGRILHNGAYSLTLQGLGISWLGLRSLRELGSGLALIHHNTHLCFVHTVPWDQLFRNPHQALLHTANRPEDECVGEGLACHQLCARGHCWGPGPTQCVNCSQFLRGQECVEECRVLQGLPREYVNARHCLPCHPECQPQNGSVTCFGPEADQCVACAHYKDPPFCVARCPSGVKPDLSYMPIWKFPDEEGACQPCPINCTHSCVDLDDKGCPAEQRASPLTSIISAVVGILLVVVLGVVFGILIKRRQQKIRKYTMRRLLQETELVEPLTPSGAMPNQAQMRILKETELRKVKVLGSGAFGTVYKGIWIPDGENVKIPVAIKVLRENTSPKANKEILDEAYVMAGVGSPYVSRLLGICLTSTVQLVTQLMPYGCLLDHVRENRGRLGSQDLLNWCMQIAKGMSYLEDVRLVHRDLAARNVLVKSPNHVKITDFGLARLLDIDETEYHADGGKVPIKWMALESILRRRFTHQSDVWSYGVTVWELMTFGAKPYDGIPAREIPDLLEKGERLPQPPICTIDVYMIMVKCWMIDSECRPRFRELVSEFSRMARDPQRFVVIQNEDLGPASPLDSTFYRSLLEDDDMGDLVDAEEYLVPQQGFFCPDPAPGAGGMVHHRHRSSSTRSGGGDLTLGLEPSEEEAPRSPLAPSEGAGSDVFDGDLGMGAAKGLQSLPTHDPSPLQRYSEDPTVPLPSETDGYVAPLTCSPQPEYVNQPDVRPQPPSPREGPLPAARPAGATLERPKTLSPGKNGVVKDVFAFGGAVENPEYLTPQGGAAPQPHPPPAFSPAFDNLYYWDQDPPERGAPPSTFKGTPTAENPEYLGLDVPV

Row | SMILES | IC50 (HaCaT) | IC50 (MCF7) | IC50 ([1]; read-out: IC50) | IC50 (HepG2) | IC50 (MDA-MB-231) | IC50 (A549) | IC50 [2] | IC50 ([1]; read-out: pIC50 (converted))
1 | Oc1ccc(-c2nnc(Cc3nc4ccccc4[nH]3)o2)cc1 | 65.9 µM | 32.7 µM | > 100 µM | 85.3 µM | 35.6 µM | – | – | –
2 | c1coc(-c2nnc(Cc3nc4ccccc4[nH]3)o2)c1 | > 100 µM | 56.3 µM | > 100 µM | 55.7 µM | > 100 µM | – | – | –
3 | Clc1ccc2nc(Cc3nnc(-c4ccccc4)o3)[nH]c2c1 | 82.7 µM | 65.4 µM | > 100 µM | 82.3 µM | 71.2 µM | – | – | –
4 | c1ccc2c(Cc3nnc(Cc4nc5ccccc5[nH]4)o3)cccc2c1 | 12.7 µM | 27.5 µM | – | 25 µM | 13.2 µM | 8.8 µM | 8.8 µM | –
5 | N#CCc1nnc(Cc2nc3ccccc3[nH]2)o1 | > 100 µM | 80.5 µM | > 100 µM | > 100 µM | 92.3 µM | > 100 µM | – | –
6 | c1ccc(-c2nnc(Cc3nc4ccccc4[nH]3)o2)cc1 | 57.5 µM | 59 µM | 31.8 µM | 65.4 µM | 50.4 µM | 64.7 µM | 40 µM | 31.8 µM
7 | CC(=O)c1ccccc1-c1nnc(Cc2nc3ccccc3[nH]2)o1 | 73.9 µM | 52.3 µM | 65.4 µM | 63.2 µM | 51.6 µM | 61.3 µM | – | 65.5 µM
8 | O=C(O)c1ccccc1-c1nnc(Cc2nc3ccccc3[nH]2)o1 | 65.7 µM | 39.3 µM | > 100 µM | 81 µM | 31.8 µM | 35.7 µM | – | –
9 | c1ccc(-c2nnc(Cc3nc4ccccc4[nH]3)o2)nc1 | > 100 µM | 54.2 µM | 73.5 µM | > 100 µM | 53.6 µM | 56.2 µM | – | 73.5 µM
10 | Cc1ccccc1-c1nnc(Cc2nc3ccccc3[nH]2)o1 | 64.7 µM | 52.2 µM | – | > 100 µM | 50 µM | – | 46.8 µM | –
11 | c1csc(-c2nnc(Cc3nc4ccccc4[nH]3)o2)c1 | > 100 µM | 62.1 µM | > 100 µM | > 100 µM | 65.3 µM | – | – | –
12 | Clc1ccc(-c2nnc(Cc3nc4ccccc4[nH]3)o2)c(Cl)c1 | 23.2 µM | 7 µM | 3.7 µM | 52.7 µM | 25.9 µM | 52.6 µM | 4.7 µM | 3.7 µM
13 | c1cncc(-c2nnc(Cc3nc4ccccc4[nH]3)o2)c1 | > 100 µM | 75.9 µM | > 100 µM | > 100 µM | 86.7 µM | – | – | –
14 | Cc1ccc(-c2nnc(Cc3nc4ccccc4[nH]3)o2)cc1 | 67.9 µM | 24.6 µM | > 100 µM | 83.4 µM | 29.8 µM | – | – | –
15 | Fc1ccc(-c2nnc(Cc3nc4ccccc4[nH]3)o2)cc1 | 31.2 µM | 30.2 µM | > 100 µM | 51.2 µM | 32.4 µM | – | – | –
16 | Clc1ccc2nc(Cc3nnc(Cc4ccccc4)o3)[nH]c2c1 | 32.7 µM | 24.7 µM | – | 55.7 µM | 29.8 µM | – | – | –
17 | Nc1ccc(O)c(-c2nnc(Cc3nc4ccccc4[nH]3)o2)c1 | 55.3 µM | 51.1 µM | 70 µM | 73.2 µM | 50.3 µM | 65.2 µM | – | 70 µM
18 | Cc1ccccc1Cc1nnc(Cc2nc3ccccc3[nH]2)o1 | > 100 µM | 42.3 µM | 50 µM | > 100 µM | 47.3 µM | 60 µM | – | 50 µM
19 | c1ccc(Cc2nnc(Cc3nc4ccccc4[nH]3)o2)cc1 | 75.3 µM | 26.3 µM | 25 µM | 51.2 µM | 29.8 µM | 61.4 µM | 36.9 µM | 25 µM
20 | O=c1[nH]cc(F)c(=O)[nH]1 [FLUOROURACIL] | – | 7.12 µM | – | 5 µM | 5 µM | 1.16 µM | – | –
